We go through 7 molecules from ChEMBL document CHEMBL3271990, “Ergot alkaloids. New ergolines as selective dopaminergic stimulants” (1978).

The test system of assay [1] is Rattus norvegicus. Description: Inhibition of serum prolactin in sc dosed rat after 4 hrs by RIA. In kind it is functional. The method, boiled down: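 Serum prolactin measured by RIA 4 h after sc dosing, expressed as NIH-RP. ED50 calculated from dose-response relationships.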
Assay [2] concerns Rattus norvegicus. As to the kind of experiment: Inhibition of ovum implantation in sc dosed inseminated rat. It is filed as functional. The essentials:
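Inseminated rats dosed sc. ED value for inhibition of ovum implantation.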

For assay [3], the system named is Rattus norvegicus. As to the kind of experiment: Induction of turning toward intact side in OFA rat model with 6-OH-DA-induced unilateral degeneration of nigrostriatal tract at 1 mg/kg, ip. Also on record: dose 1 mg/kg. In kind it is functional, organism-based.
Assay [4] deals with Rattus norvegicus. As to the kind of experiment: Induction of stereotypy in OFA rat at 10 mg/kg, sc measured every 30 mins for 2 hrs followed by every 60 mins for 7 hrs. It is filed as functional, organism-based. More on the design: dose 10 mg/kg. The method, boiled down: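 Male OFA rats (180-250 g), housed singly in cylinders with wire-netting floor, acclimatized 30 min before dosing. Behaviour observed every 30 min for 2 h, then every 60 min up to 7 h total. Stereotypy (sniffing, licking, biting) scored on Costall et al. scale; total score per rat over 0-7 h. Six rats per dose.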

The test system of assay [5] is Rattus norvegicus. As to the kind of experiment: Induction of stereotypy in OFA rat at 30 mg/kg, ip measured every 30 mins for 2 hrs followed by every 60 mins for 7 hrs. Also on record: dose 30 mg/kg. It is filed as functional, organism-based. The essentials:
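Male OFA rats (180-250 g), each in its own cylinder with a wire-netting floor, acclimatized 30 min, then dosed. Observed every 30 min for 2 h, then every 60 min up to 7 h total. Six rats per dose. Sniffing, licking and biting scored with the Costall et al. system and summed as total activity per rat over 0-7 h.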

The source made the active and inactive calls. The calls are words filed in the database; no cut-off is given here.

In the case of `CN1C[C@H](CC#N)C[C@@H]2c3cccc4[nH]cc(c34)C[C@H]21`, the values for the ED50 in the assay on Rattus norvegicus [1] and with Rattus norvegicus [2] were 0.06 mg/kg and 1 mg/kg, respectively. Also, the result in the assay with Rattus norvegicus [3] was Active.

As for `CN1CCc2cccc3c2[C@H]1Cc1ccc(O)c(O)c1-3`, in the assay on Rattus norvegicus [4], the result was Active.

In the case of `CN1C[C@@H](CC#N)C[C@H]2c3cccc4[nH]cc(c34)C[C@H]21`, the outcome with Rattus norvegicus [5] and in the assay with Rattus norvegicus [3] was Active.

For `CC(C)C[C@H]1C(=O)N2CCC[C@H]2[C@]2(O)O[C@](NC(=O)[C@@H]3C=C4c5cccc6[nH]c(Br)c(c56)C[C@H]4N(C)C3)(C(C)C)C(=O)N12` [BROMOCRIPTINE], the outcome in the assay with Rattus norvegicus [5] was Active. The ED50 with Rattus norvegicus [1] is 0.007 mg/kg; in the assay on Rattus norvegicus [2] it was 0.75 mg/kg.

Take `CN1C[C@@H](CC#N)C[C@@H]2c3cccc4[nH]cc(c34)C[C@H]21` [DELERGOTRILE]: the outcome with Rattus norvegicus [5] and in the assay with Rattus norvegicus [3] was Active. Moreover, the ED50 is 0.06 mg/kg in the assay with Rattus norvegicus [1] and 3 mg/kg in the assay on Rattus norvegicus [2].

Turning to `CN1C[C@H](CC#N)C[C@@H]2c3cccc4[nH]c(Cl)c(c34)C[C@H]21` [LERGOTRILE], the result in the assay on Rattus norvegicus [5] and in the assay on Rattus norvegicus [3] was Active. The ED50 was 0.08 mg/kg with Rattus norvegicus [1] and 2 mg/kg in the assay with Rattus norvegicus [2].

In the case of `CN1C[C@H](CSc2ccccn2)C=C2c3cccc4[nH]cc(c34)C[C@H]21` [TIOMERGINE], the ED50 is 1.47 mg/kg in the assay with Rattus norvegicus [1] and 11.5 mg/kg in the assay on Rattus norvegicus [2]. In the assay with Rattus norvegicus [3], the result was Active.
